Calls of active or inactive are those of the source. The rule behind the calls is not given here.
Key:
[1] = system: Fusarium oxysporum f. sp. lini; assay: Antifungal activity against Fusarium oxysporum f. sp. lini assessed as inhibition of radial fungal growth at 0.58 mM after 6 days; type: functional; conditions: 144 h, read-out: GI
Outline: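 Mycelial plug (6 mm) cut from margin of 4-day-old MEA culture placed on MEA plates containing compound (DMF vehicle, ≤1% v/v final) at 0.58 mM dithiocarbamoyl equivalent; 20 °C, 12 h photoperiod; colony diameter read daily over 6 days; percent growth inhibition versus untreated culture; three replicates per treatment, two runs; two-sample t-test, P 0.01.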

[2] = system: Fusarium oxysporum f. sp. lini; assay: Induction of morphological alterations in Fusarium oxysporum f. sp. lini; type: functional, organism-based
Outline: (§1)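 Fayret liquid medium with compound in DMF at 0.58 mM dithiocarbamoyl equivalent, inoculated with glass-wool-filtered spores (hemocytometer count) from 10-day-old MEA culture to 104 spores mL-1; shaken at 90 tpm, 20 °C, 12 h photoperiod, 7 days; spore germination and hyphal morphology of treated versus untreated fungus examined by light microscopy.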

[3] = system: Fusarium oxysporum f. sp. lini; assay: Induction of delay in spore germination of Fusarium oxysporum f. sp. lini; type: functional, organism-based; outline: as §1
[4] = system: Fusarium oxysporum f. sp. lini; assay: Inhibition of spore germination of Fusarium oxysporum f. sp. lini; type: functional, organism-based
Outline: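 Liquid Fayret medium held N,N-dimethylformamide solutions at 0.58 mM equivalent of dithiocarbamoyl group. Spores were washed from a 10-day MEA culture, glass-wool filtered, counted by hemocytometer and seeded at 10^4 spores mL-1. Tubes were shaken at 90 tpm at 20 °C under a 12 h photoperiod for 7 days. Germination timing and hyphal morphology were assessed by light microscopy against untreated controls.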

[5] = system: Fusarium oxysporum f. sp. lini; assay: Antifungal activity against Fusarium oxysporum f. sp. lini assessed as inhibition of radial fungal growth at 100 ppm after 6 days; type: functional
Outline: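 Radial growth on malt extract agar. Compounds dissolved in N,N-dimethylformamide (final ≤1% v/v) were mixed into molten MEA at 50 °C, giving 0.58 mM equivalent of dithiocarbamoyl group. A 6 mm plug from the margin of a 4-day MEA culture was placed on each plate. Plates were held at 20 °C under a 12 h photoperiod, with colony diameter read daily for 6 days. Two runs, three replicates each; two-sample t-test against untreated cultures.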

For CCCCCCCC(=O)OC(CSC(=S)N(CC)CC)CSC(=S)N(CC)CC, the inhibition of growth at 580 µM [1] was 7%.
For CCN(CC)C(=S)SCC(=O)CSC(=S)N(CC)CC, the inhibition of growth at 580 µM [1] was 12%.
In the case of CCN(CC)C(=S)SC[C@H]1OC(O)[C@H](O)[C@@H](SC(=S)N(CC)CC)[C@@H]1O (stereo not given in full), the Activity [2] is reported as “Active”, the inhibition of growth at 580 µM [1] is reported as 18% and the Activity [3] is reported as “Active”.
For CCN(CC)C(=S)SCC(O)CSC(=S)N(CC)CC, the Activity [2] was “Active”, the inhibition of growth at 580 µM [1] was 30% and the Activity [3] was “Active”.
For CCN(CC)C(=S)SC[C@H](O)[C@H]1O[C@@H]2OC(C)(C)O[C@@H]2[C@H]1SC(=S)N(CC)CC, the inhibition of growth at 580 µM [1] was 17% and the Activity [3] was “Active”.
In the case of maneb, the inhibition [4] is reported as “Active” and the growth inhibition (GI) [5] is reported as 12%.
For CCN(CC)C(=S)S [DITIOCARB SODIUM], the inhibition [4] was “Active” and the inhibition of growth at 100 ppm ([5]; 144 h, read-out: GI) was 18%.
For CCSC(=S)NCC(O)CNC(=S)SCC, the Activity [2] was “Active”, the inhibition of growth at 580 µM [1] was 27% and the Activity [3] was “Active”.
Work on CCCC(=O)OC(CSC(=S)N(CC)CC)CSC(=S)N(CC)CC yielded an inhibition of growth at 580 µM [1] of 12%.
For CCN(CC)C(=S)SCC(CSC(=S)N(CC)CC)OC(C)=O, the inhibition of growth at 580 µM [1] was 12%.
Work on CCN(CC)C(=S)SCC(O)CO (racemic) yielded an inhibition of growth at 580 µM [1] of 10%.

Reference: ChEMBL document CHEMBL3045340, “Synthesis and antifungal activity of novel bisdithiocarbamate derivatives of carbohydrates against Fusarium oxysporum f. sp. lini” (2000)
